Results collected from several papers.
Each line is one published result; the experiments were not run side by side.
Target: Mitogen-activated protein kinase kinase kinase 10 (MAP3K10, Homo sapiens, UniProt Q02779)

Compound	read-out	action	technique	concentration	quantity	value
C[C@H](NC(=O)c1cnc2n1[C@](C)(Cc1ccc(C#N)cc1)C(=O)N2c1cc(Cl)c(F)c(Cl)c1)C(=O)NC1(c2ccccn2)CC1	cell-free assay		competition with immobilised ligand	1 µM	remaining binding	100%
COc1cc2c(N3CCN(C(=O)Nc4ccc(OC(C)C)cc4)CC3)ncnc2cc1OCCCN1CCCCC1	cell-free assay			0.5 µM	remaining signal	101%
CCS(=O)(=O)c1cc2cc(C[C@](O)(CC(C)(C)c3ccc(F)cc3C(N)=O)C(F)(F)F)[nH]c2cn1	cell-free assay		competition with immobilised ligand	1 µM	remaining binding	100%
CN1CC(Oc2cnc(C#N)cc2-c2ccn3nc(NC(=O)C4CC4)cc3c2)C1	enzyme activity	inhibitor		1 µM	inhibition	8%
CS(=O)(=O)NCC[C@H](NC(=O)c1cncc2c1cnn2-c1ccc(F)cc1)c1ccnc(S(C)(=O)=O)c1	cell-free assay		competition with immobilised ligand	1 µM	remaining binding	75%
Cc1sc(C(=O)NC2COC2)cc1-n1cc(NC(=O)Nc2c(F)cccc2Cl)cn1	enzyme activity	inhibitor		10 µM	remaining activity	90.8%
COc1cccc2c(NCc3ccccc3)nc(-n3c(N)nc4ccccc43)nc12	target engagement in cells	inhibitor	chemoproteomics	20 mM	inhibition	17.4%
Clc1ccc(Nc2nnc(Cc3ccncc3)c3ccccc23)cc1	cell-free assay			0.5 µM	remaining signal	110%
Cn1nc(C(=O)NCc2ccc(C(=O)O)cc2)cc1-c1ccc2[nH]ccc2c1	cell-free assay		competition with immobilised ligand	0.1 µM	remaining binding	100%
C[C@@H]1CCN(C(=O)CC#N)C[C@@H]1N(C)c1ncnc2[nH]ccc12	cell-free assay	inhibitor		0.5 µM	remaining signal	105%
O=C1NC(c2ccccn2)Sc2ccccc21 (centres unmarked)	cell-free assay		competition with immobilised ligand	1 µM	remaining binding	94%
CCCCNc1ncc2c(-c3ccc(F)cc3)nn(C[C@H]3CC[C@H](N)CC3)c2n1	target engagement in cells	inhibitor	chemoproteomics	20 mM	inhibition	65.4%
CC(C)(C)c1nc(-c2cccc(NS(=O)(=O)c3c(F)cccc3F)c2F)c(-c2ccnc(N)n2)s1	enzyme activity	inhibitor	radiometric	1 µM	remaining activity	91%
CCN(CC)CCNC(=O)c1c(C)[nH]c(/C=C2\C(=O)Nc3ccc(F)cc32)c1C	cell-free assay			0.5 µM	remaining signal	104%
COc1cc(Cl)c(C(=O)N[C@@H](CN[C@H]2CC[C@@H](N)CC2)Cc2ccc(C#N)cc2)cc1-c1ccc(CN[C@H](C)c2ccc(C)cc2)o1	enzyme activity	inhibitor		1 µM	remaining activity	97%
O=C1Nc2ccc(Cl)cc2C1=Cc1cc(Cl)c(O)c(Cl)c1	cell-free assay			0.5 µM	remaining signal	86.8%
Cc1cc(NC(=O)c2cccc3cc(-c4cccc5[nH]nc(N)c45)ccc23)ccc1F	enzyme activity	inhibitor		0.1 µM	activity vs control	98%
